Measurements from the M2OR odorant receptor database.
Substitutions are numbered along the chain they refer to.

What was measured:
Conditions in all cases: stereoisomer not certain
OR2A1 (Homo sapiens) = target: T1, OR2A1 (Homo sapiens) (UniProt Q8NGT9)
T1 sequence (whole entry): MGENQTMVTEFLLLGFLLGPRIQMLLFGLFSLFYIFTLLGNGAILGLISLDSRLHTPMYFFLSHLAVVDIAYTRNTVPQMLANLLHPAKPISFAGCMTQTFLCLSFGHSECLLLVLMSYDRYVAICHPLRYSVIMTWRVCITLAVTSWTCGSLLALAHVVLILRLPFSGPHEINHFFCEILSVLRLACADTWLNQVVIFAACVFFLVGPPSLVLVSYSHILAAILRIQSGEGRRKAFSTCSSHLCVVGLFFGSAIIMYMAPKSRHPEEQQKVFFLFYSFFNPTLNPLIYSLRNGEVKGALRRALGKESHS
Method in brief: (§1)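 Assay methods differ from source to source, frequently being transient luciferase assays in mammalian cell lines. For each receptor–molecule pair, the label responsive (active) applies when the original authors judged the measured signal statistically different from baseline, and non-responsive (inactive) applies otherwise.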

OR2A7 (Homo sapiens) = target: T2, OR2A7 (Homo sapiens) (UniProt Q96R45)
T2 sequence (whole entry): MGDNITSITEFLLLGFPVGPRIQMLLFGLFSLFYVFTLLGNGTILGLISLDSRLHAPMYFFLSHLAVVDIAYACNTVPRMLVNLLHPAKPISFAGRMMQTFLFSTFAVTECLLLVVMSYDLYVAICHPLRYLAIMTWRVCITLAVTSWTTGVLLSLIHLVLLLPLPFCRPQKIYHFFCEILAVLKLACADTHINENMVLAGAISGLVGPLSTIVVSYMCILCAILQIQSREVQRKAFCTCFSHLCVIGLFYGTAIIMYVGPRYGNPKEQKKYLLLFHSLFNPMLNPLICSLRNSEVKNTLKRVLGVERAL
Method in brief: as §1

OR1N2 = system: T3, OR1N2
T3 sequence (whole entry): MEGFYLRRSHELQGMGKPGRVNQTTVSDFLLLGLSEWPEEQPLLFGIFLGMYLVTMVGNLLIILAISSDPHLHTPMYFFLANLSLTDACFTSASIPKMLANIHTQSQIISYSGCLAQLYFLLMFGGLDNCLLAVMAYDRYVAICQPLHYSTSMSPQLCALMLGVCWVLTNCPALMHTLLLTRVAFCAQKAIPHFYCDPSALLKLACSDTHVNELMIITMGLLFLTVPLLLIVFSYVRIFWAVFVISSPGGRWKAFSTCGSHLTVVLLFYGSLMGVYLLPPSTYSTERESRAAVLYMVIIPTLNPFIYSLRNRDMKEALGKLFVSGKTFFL
Method in brief: as §1

OR1P1 (Homo sapiens) = OR1P1 (Homo sapiens) (UniProt Q8NH06)
Method in brief: as §1

OR1Q1 (Homo sapiens) = target: T4, OR1Q1 (Homo sapiens) (UniProt Q15612)
T4 sequence (whole entry): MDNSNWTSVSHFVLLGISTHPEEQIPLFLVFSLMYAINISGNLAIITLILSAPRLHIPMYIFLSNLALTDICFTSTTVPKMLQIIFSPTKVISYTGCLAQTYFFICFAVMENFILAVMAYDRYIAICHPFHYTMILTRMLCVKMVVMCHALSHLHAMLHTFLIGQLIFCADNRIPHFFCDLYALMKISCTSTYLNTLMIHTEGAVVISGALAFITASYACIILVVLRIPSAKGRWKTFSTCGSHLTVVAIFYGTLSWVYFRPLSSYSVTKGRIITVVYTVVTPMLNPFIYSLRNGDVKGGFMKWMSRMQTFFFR
Method in brief: as §1

OR1S1 (Homo sapiens) = target: T5, OR1S1 (Homo sapiens) (UniProt Q8NH92)
T5 sequence (whole entry): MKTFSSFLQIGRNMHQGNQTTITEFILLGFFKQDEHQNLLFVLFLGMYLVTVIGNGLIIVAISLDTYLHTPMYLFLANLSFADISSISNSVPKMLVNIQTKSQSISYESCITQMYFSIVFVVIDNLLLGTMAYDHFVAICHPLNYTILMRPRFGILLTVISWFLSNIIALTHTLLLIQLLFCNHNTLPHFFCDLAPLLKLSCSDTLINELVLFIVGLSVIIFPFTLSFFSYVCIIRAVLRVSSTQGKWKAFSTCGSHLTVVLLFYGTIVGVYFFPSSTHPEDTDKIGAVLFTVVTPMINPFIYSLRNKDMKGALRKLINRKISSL
Method in brief: as §1

OR1S2 (Homo sapiens) = target: T6, OR1S2 (Homo sapiens) (UniProt Q8NGQ3)
T6 sequence (whole entry): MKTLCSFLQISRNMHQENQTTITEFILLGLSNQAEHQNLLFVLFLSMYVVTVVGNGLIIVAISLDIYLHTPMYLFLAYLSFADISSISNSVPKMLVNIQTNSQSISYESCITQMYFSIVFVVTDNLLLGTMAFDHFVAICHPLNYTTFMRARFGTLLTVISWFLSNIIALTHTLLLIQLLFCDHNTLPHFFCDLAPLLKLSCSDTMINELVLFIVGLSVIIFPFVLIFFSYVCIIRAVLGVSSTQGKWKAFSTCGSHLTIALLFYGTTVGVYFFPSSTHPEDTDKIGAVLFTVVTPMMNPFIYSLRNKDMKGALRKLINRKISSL
Method in brief: as §1

OR2A12 (Homo sapiens) = target: T7, OR2A12 (Homo sapiens) (UniProt Q8NGT7)
T7 sequence (whole entry): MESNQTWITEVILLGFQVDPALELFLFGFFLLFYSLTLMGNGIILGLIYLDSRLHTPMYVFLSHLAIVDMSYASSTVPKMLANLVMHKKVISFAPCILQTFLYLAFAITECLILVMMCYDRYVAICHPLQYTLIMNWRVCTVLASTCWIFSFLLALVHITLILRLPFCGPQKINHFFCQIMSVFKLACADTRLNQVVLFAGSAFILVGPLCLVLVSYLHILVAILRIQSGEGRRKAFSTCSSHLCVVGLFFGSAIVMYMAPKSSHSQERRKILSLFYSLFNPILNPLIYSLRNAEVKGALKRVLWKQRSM
Method in brief: as §1

OR2A14 (Homo sapiens) = target: T8, OR2A14 (Homo sapiens) (UniProt Q96R47)
T8 sequence (whole entry): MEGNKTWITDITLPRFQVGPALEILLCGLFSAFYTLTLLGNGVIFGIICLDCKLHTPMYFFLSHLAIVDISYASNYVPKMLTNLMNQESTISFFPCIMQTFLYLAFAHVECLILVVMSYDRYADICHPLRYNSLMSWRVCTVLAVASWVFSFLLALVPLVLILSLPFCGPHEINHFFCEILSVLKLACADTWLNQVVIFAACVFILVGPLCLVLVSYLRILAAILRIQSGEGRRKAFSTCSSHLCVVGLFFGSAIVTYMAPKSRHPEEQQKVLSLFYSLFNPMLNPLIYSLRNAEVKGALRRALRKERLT
Method in brief: as §1

OR2A2 (Homo sapiens) = target: T9, OR2A2 (Homo sapiens) (UniProt Q6IF42)
T9 sequence (whole entry): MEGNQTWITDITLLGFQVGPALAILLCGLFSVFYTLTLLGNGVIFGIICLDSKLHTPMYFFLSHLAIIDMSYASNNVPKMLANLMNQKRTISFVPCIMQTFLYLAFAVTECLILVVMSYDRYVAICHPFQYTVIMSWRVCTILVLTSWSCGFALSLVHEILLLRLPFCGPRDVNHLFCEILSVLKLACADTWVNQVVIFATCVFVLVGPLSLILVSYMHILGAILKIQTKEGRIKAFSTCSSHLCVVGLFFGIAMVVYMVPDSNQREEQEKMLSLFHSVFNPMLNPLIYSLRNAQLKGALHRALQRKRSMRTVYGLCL
Method in brief: as §1

OR2A25 (Homo sapiens) = target: T10, OR2A25 (Homo sapiens) (UniProt A4D2G3)
T10 sequence (whole entry): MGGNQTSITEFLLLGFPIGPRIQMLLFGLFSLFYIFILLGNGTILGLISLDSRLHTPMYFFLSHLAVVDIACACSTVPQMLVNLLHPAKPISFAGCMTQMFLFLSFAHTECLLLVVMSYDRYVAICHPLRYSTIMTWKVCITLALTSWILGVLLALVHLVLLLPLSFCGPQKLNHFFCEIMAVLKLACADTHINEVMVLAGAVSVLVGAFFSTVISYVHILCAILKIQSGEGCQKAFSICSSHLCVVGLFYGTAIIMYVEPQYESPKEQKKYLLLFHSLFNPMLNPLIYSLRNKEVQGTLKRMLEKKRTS
Method in brief: as §1

OR2A4 (Homo sapiens) = target: T11, OR2A4 (Homo sapiens) (UniProt O95047)
T11 sequence (whole entry): T2 sequence (whole entry) with T9R, C238R, F250V
Method in brief: as §1

OR2A5 (Homo sapiens) = target: T12, OR2A5 (Homo sapiens) (UniProt Q96R48)
T12 sequence (whole entry): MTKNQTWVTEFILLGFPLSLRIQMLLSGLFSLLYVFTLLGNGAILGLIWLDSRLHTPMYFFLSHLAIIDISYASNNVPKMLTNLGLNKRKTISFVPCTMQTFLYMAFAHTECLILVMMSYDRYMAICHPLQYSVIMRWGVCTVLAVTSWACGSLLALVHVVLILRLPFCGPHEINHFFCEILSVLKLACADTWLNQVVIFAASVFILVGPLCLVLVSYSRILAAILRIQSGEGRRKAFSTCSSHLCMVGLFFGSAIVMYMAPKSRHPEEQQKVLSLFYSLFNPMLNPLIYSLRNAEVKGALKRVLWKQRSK
Method in brief: as §1

OR1Q1 = system: T13, OR1Q1
T13 sequence (whole entry): T4 sequence (whole entry) with Q24R, I163M
Method in brief: as §1

OR1S2 E17G = system: T14, OR1S2 E17G
T14 sequence (whole entry): T6 sequence (whole entry) with E17G
Method in brief: as §1

OR1S2 V225T G240R = system: T15, OR1S2 V225T G240R
T15 sequence (whole entry): T6 sequence (whole entry) with V225T, G240R
Method in brief: as §1

OR2A1 S168C = system: T16, OR2A1 S168C
T16 sequence (whole entry): T1 sequence (whole entry) with S168C
Method in brief: as §1

OR2A1 T73A R74C S168C = system: T17, OR2A1 T73A R74C S168C
T17 sequence (whole entry): T1 sequence (whole entry) with T73A, R74C, S168C
Method in brief: as §1

OR2A2 = system: T18, OR2A2
T18 sequence (whole entry): T9 sequence (whole entry) with F280L
Method in brief: as §1

OR2A5 I126V A202S A255T = system: T19, OR2A5 I126V A202S A255T
T19 sequence (whole entry): T12 sequence (whole entry) with I126V, A202S, A255T
Method in brief: as §1

Measured: odorant receptor agonist call

OR1P1 (Homo sapiens), sequence (Q8NH06 whole entry K185A): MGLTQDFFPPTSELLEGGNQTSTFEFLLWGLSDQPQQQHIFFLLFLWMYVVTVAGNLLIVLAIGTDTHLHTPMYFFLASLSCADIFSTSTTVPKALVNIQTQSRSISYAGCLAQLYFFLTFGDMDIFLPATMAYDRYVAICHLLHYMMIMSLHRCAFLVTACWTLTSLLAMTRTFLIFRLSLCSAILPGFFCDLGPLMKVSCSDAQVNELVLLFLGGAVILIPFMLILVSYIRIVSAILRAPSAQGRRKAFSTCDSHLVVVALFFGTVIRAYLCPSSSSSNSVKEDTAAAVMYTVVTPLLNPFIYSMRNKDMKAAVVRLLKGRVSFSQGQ

CCCCCCCCCCCCCCCCCC(=O)OC
inactive: OR2A1 (Homo sapiens) | OR2A7 (Homo sapiens)

CCCCCCCCCCCCCC(=O)OCC
inactive: OR2A1 (Homo sapiens) | OR2A7 (Homo sapiens)

CCCO
inactive: OR2A1 (Homo sapiens) | OR2A7 (Homo sapiens)

CCCCOCC(C)O (configuration not stated)
inactive: OR2A1 (Homo sapiens) | OR2A7 (Homo sapiens)

CC(=O)c1c(C)c([N+](=O)[O-])c(C(C)(C)C)c([N+](=O)[O-])c1C
not listed: OR1Q1 | OR1S2 E17G | OR1S2 V225T G240R | OR2A1 S168C | OR2A1 T73A R74C S168C | OR2A2 | OR2A5 I126V A202S A255T
inactive: all other assays above

CCCCCCC(=O)[O-].[H+]
inactive: OR2A1 (Homo sapiens) | OR2A7 (Homo sapiens)

CC1CCCCCCCCCCCCC(=O)C1 (configuration not stated)
not listed: OR1Q1 | OR1S2 E17G | OR1S2 V225T G240R | OR2A1 S168C | OR2A1 T73A R74C S168C | OR2A2 | OR2A5 I126V A202S A255T
inactive: all other assays above

CC1=C(O)C(=O)OC1C (configuration not stated)
not listed: OR1P1 (Homo sapiens)
inactive: all other assays above

CCCCCCCCCCCCCCCC(=O)OC
inactive: OR2A1 (Homo sapiens) | OR2A7 (Homo sapiens)
